Screening data as filed in PubChem.
In the library only some 1.4% were active in any assay of this set; here they are far more common.
CAL PDZ FP-1 = CAL PDZ (human) peptide binding inhibition; 300,000 tested, 0.92% active; purified CAL PDZ, TMR-peptide fluorescence polarization, 1 h; Q9HD26; inhibition, % at 24.9 µM;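 active means mean inhibition of at least 30% with at least half of replicates also reaching 30%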;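 further: 0% = DMSO neutral control and 100% = excess unlabeled competitor peptide PRC23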
CAL PDZ FP-2 = inhibitors of human CAL PDZ peptide binding; AID 504414; 330,000 tested, 0.02% active; Q9HD26; inhibition, % at 20 µM; purified CAL PDZ, TMR-peptide fluorescence polarization, 1 h;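 active means highest replicate inhibition of at least 40%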;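 further: plate controls were DMSO neutral control wells for no effect and unlabeled competitor peptide control wells for full effect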
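material = purified tagged CAL PDZ domain construct (CerCALP) | compound dosing = 20 µM, one dose | times = 1 h at RT | measured by = fluorescence polarization from S- and P-plane intensities, G-factor corrected | read-out = inhibition from polarization loss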
Tn7 DDE FP = inhibitors of Tn7 peptide binding to human fibrin DD(E). P02675. FP displacement of FITC-Tn7 peptide from fibrin DD(E); 0% = median of compound wells per plate. inhibition, % at 8.3 µM. 370,000 tested, 0.13% active;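 active means inhibition above the mean of compounds falling within the control limits plus 3 SD of them, cut at about 14% in these data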;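 further: 0% = plate median of compound wells and 100% = 10 µM Aha-Tn7 peptide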
Target sequence (P02675 whole entry, looked up): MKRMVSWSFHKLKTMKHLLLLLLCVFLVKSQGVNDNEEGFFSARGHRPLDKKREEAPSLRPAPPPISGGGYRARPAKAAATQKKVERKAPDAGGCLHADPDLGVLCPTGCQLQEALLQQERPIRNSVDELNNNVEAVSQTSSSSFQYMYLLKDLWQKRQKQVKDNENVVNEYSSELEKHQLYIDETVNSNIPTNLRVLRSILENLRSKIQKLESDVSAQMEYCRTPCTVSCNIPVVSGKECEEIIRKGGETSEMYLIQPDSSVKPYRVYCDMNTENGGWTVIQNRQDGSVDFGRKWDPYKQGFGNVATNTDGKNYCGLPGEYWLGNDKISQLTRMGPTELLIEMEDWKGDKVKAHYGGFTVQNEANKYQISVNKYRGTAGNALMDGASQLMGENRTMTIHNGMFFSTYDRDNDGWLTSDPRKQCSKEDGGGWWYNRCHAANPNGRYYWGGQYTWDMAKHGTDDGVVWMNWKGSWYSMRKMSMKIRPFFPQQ
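Assay system: human fibrin DD(E). Input: DD(E) 2 µM final. Medium: Tris buffer with calcium and detergent, pH 7.8. Compound dosing: single point at 8.3 µM. Timing: 10 min plus 3 h, room temperature. Technique: fluorescence polarization of the labelled Tn7 tracer. Read-out: percent inhibition. Replicates: singlicate testing.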
Arrestin-AP2 inh = inhibitors of human beta-arrestin and AP2 interaction; FITC-arrestin peptide / GST-AP2 beads, flow cytometry; AP2 beta2 appendage carries R879A mutation; inhibition, % at 10 µM; 340,000 tested, 0.31% active; AID 504490;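 active means inhibition above a set limit, near 3 SD of compounds lacking own fluorescence, cut at about 54% in these data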;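 further: plate controls were DMSO wells for no effect and 5 µM unlabelled arrestin peptide for full effect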
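Material – GST-tagged AP2 beta2-adaptin appendage (R879A) on 4 µm glutathione beads · Probe or stimulus – fluorescein-tagged arrestin peptide at 50 nM final · Timing – 12 min plus 1 h, RT · Detection – bead flow cytometry, FITC channel · Read-out basis – inhibition as reduced fluorescein signal on beads, percent · Medium – PBS plus Tween 20 (0.05%) and BSA (0.1%)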
DDE Tn6 FP inh = inhibitors of Tn6 peptide binding to human fibrin DD(E); 370,000 tested, 0.21% active; Fibrin DD(E) TRITC-Tn6 fluorescence polarization displacement; inhibition, % at 8.3 µM;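 active means inhibition above a per-campaign cutoff: mean of compounds within control limits plus 3 SD, cut at about 15% in these data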;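 further: 0% = median of all compound wells on the plate and 100% = blocking peptide control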
* = called active by the depositor; . = no result shown; + = active, no number.

SMILES	CAL PDZ FP-1	CAL PDZ FP-2	Tn7 DDE FP	Arrestin-AP2 inh	DDE Tn6 FP inh
OCCn1c(SC2CCCCC2)nc2ccccc21	46.9*	0.3	-1.8	-0.4	0.6
CC(C)=CCC/C(C)=C/CN1C(=O)N(c2ccc(F)cc2)[C@H]2C[C@@H](c3ccccc3)[C@@H](C)[C@@H](C(=O)N3CCOCC3)C[C@H]21	.	.	-2.6	.	-1.2
Nn1c(Cc2ccccc2)nnc1Cc1ccccc1	54.0*	1.0	-0.8	-2.9	-2.5
COC(=O)[C@]12C[C@H](CC(=O)NCc3ccc(C)o3)C(=O)N(Cc3ccc(Cl)cc3Cl)C1=C[C@H](COCc1ccccc1)O[C@@H]2C	.	.	2.5	.	2.7
CC(=O)c1ccc(OCC(O)CNCc2ccc3c(c2)OCO3)cc1 (stereo not given)	42.4*	-2.0	0.4	-16.2	2.2
O=c1cccc2c1c1cc[nH]c3ccc(=O)n2c31	48.7*	-1.0	-1.1	9.8	6.2
Cc1ccc(O)c(NC(=S)NC(=O)C(C)C)c1	33.8*	-1.1	1.4	-9.7	-1.7
Cc1ccccc1CNC(=O)c1ccc2ccccc2n1	76.2*	-1.4	4.3	3.8	-2.3
CN1CCN(CC(=O)NN2CC(=O)N(c3ccc(F)cc3)CC2=O)CC1	51.7*	0.4	-2.5	-4.2	4.5
O=C(Nc1nnc(COc2ccccc2F)s1)Nc1ccccc1F	.	-2.2	-2.9	5.1	6.1
O=C1CCN(Cc2ccccc2)C(=O)N1	-1.2	-0.5	0.7	-1.2	9.4
CN(CCC#N)c1ccc(/C=C(\C#N)c2ccccn2)cc1	-38.5	-1.4	3.7	2.1	30.6*
Cc1ccc(/C(N)=N/OC(=O)N2c3ccccc3Sc3ccccc32)cc1	80.8*	-2.6	4.5	10.6	4.8
COc1ccc2ccccc2c1/C=N/O	35.9*	-0.7	9.7	-11.3	-9.8
COCCn1c(SCC(=O)NCc2ccc3c(c2)OCO3)nnc1-c1c[nH]c2ccccc12	63.8*	-0.9	0.7	-5.1	-0.9
COc1cc(-c2noc(CCCC(=O)Nc3cccnc3)n2)cc(OC)c1OC	68.9*	-1.2	-3.4	4.6	2.4
CC(=O)OCC12COC3c4ccccc4OC(C)(CC1C)C3C2C (stereo not given)	50.5*	0.1	-12.2	10.3	-4.4
Cn1c(=O)n(C)c2cc(NC(=O)c3ccccc3NS(C)(=O)=O)ccc21	80.4*	-0.6	3.5	-8.8	1.8
O=C(CCCCn1c(=O)[nH]c2ccccc2c1=O)NCCc1c[nH]c2ccccc12	.	-0.1	-1.1	25.1	5.9
O=C(Nc1ccc2c(c1)OCO2)OC1CC2CC1[C@H]1CCCCN1[C@H]2Cc1ccccc1 (stereo not given in full)	.	.	4.0	.	-2.4
COc1ccc(C(=O)NNC(=O)c2cccc(S(=O)(=O)N3CCOCC3)c2)cc1	.	-0.7	3.7	4.5	4.8
Cc1c(C)c2ccc(OC(C)C(=O)NCCCn3ccnc3)c(C)c2oc1=O (stereo not given)	71.1*	-0.5	0.1	-13.3	8.1
CCCCOc1ccc(C(=O)NC2CCCCN(Cc3cccc(Cl)c3)C2=O)cc1 (stereo not given)	.	.	3.1	.	-7.5
CC1CCc2c(sc3nc(CSc4nnnn4C)[nH]c(=O)c23)C1 (stereo not given)	60.1*	-2.0	1.5	-4.0	-8.1
O=C(Oc1ccccc1)N1CCOCC1	74.0*	13.1	7.3	3.0	6.2
SMILES	CAL PDZ FP-1	CAL PDZ FP-2	Tn7 DDE FP	Arrestin-AP2 inh	DDE Tn6 FP inh
COc1cc(-c2nnc(SCC(=O)O)n2-c2ccccc2)cc(OC)c1OC	68.9*	.	8.6	34.0	6.4
Nc1ccc2nc3c(=O)n(CCc4ccccc4)c(=O)[nH]c3nc2c1	.	.	8.2	4.4	-0.5
Cn1c(SCC(=O)Nc2ccc3c(c2)OCCO3)nnc1-c1ccccn1	-1.9	7.0	-6.0	-6.1	-0.4
O=C(/C=C\c1ccc2c(c1)OCO2)CC1(O)C(=O)Nc2ccccc21 (stereo not given)	89.0*	.	0.8	-14.2	4.2
Cc1ccc(C(C(=O)NC(C)(C)C)N(CC2CCCO2)C(=O)CCC(=O)Nc2ccccn2)cc1 (stereo not given)	84.5*	-0.3	5.4	1.1	7.2
Oc1ccc2ccccc2c1C=NN1CCN(Cc2ccc(Cl)cc2)CC1	.	.	-0.9	.	2.2
CC(=O)c1c(C)[nH]c(C(=O)OCC(=O)c2ccc3c(c2)NC(=O)CO3)c1C	81.2*	-0.6	-6.3	-2.6	-0.8
Cc1onc(-c2ccc(Cl)cc2Cl)c1-c1csc(N/N=C/c2ccccc2)n1	54.2*	-0.6	-2.3	-16.0	-1.1
Cc1cccc(-c2ncc(CN3CCCC(CO)(Cc4cccc(Cl)c4)C3)cn2)c1 (stereo not given)	57.2*	16.4	0.0	4.2	-0.1
CC(=O)N1c2ccc(S(=O)(=O)N3CCC(C(=O)NC4CCCCC4)CC3)cc2CC1C (stereo not given)	63.5*	-2.0	-7.9	5.8	-8.8
C=CCn1c(O)c(N=NC(=O)CNC(=O)/C=C/c2ccc(OC)cc2)c2ccccc21	59.0*	-0.3	5.3	14.8	-1.2
COC(=O)C1CN(Cc2ccc(OC)cc2)CCS(=O)(=O)N1Cc1ccc(F)cc1 (stereo not given)	.	.	2.9	.	-3.8
COc1cccc(C(=O)N[C@H](C(=O)N2CCC[C@H]2C(=O)NCCc2ccccc2Cl)C(C)C)c1	.	.	-5.9	.	7.9
CC(C)=CCC/C(C)=C/CNCC(=O)N1c2ccccc2[C@]2(C)C[C@@H]3C(=O)N(C/C=C(\C)CCC=C(C)C)CC(=O)N3[C@H]12	.	.	1.5	.	7.2
CCCCNC(=O)NCC1CCN(Cc2ccc(OC)cc2)CC1	.	.	-10.3	.	2.9
CCOC(=O)C1=C(CC)Nc2ccccc2N/C1=N\S(=O)(=O)c1ccccc1F	-7.8	-0.7	-0.6	-9.0	0.9
Cc1onc(C(=O)N2CCN(C(c3ccc(F)cc3)c3ccc(F)cc3)CC2)c1[N+](=O)[O-]	.	.	1.2	.	1.3
COCCCNC(=O)C[C@H]1C[C@@]2(C(=O)OC)C(=C[C@H](C(C)(C)C)O[C@@H]2C)N(Cc2ccco2)C1=O	.	.	-6.5	.	-2.2
CCNC(=S)Nc1ccc(N2CCCCC2)cc1	-2.9	-0.9	8.1	-6.4	9.1
COc1ccc(Cl)cc1N/C(N)=N/c1nc(CSc2ccc(C)cc2)cc(=O)[nH]1	.	-2.0	0.1	-5.4	5.2
CCN1CCN(C(c2ccccn2)c2c(NC(=O)c3ccccc3)sc(C)c2C)CC1 (stereo not given)	-2.1	0.2	-2.6	26.6	-10.8
CCCCc1c(O)nc(SCC(=O)N2CCCCC2)n(-c2ccccc2C)c1=O	53.9*	-0.8	0.6	0.5	5.4
CN(C)C(CNC(=O)c1cccc(S(=O)(=O)Nc2ccccc2Cl)c1)c1ccco1 (stereo not given)	32.4*	-0.4	-4.5	-2.3	10.6
COc1ccc(C2CC(=O)C(c3cccc(Cl)c3)=CN2Cc2ccccc2)cc1 (stereo not given)	.	.	-5.2	.	-6.3
